Assay results of several laboratories.
Cell line: MCF7
Effect on: cell growth or viability

SMILES | test | conditions | IC50
COc1cccc2c1C(=O)c1c(O)c3c(c(O)c1C2=O)C[C@@](O)(C(=O)CO)C[C@@H]3O[C@H]1C[C@H](N)[C@H](O)[C@H](C)O1 | MTT | 24 h | 3.94 µM
Cc1cccc(N=C2C(=O)Nc3ccccc32)c1 | MTT | 48 h | 73.4 µM
NNc1nc2ccc(Br)cc2c(=O)n1-c1ccc(F)cc1 | MTT | 48 h | 10 µM
CC(C)[C@@H](CS(=O)(=O)C(C)C)N1C(=O)[C@@](C)(CC(=O)O)C[C@H](c2cccc(Cl)c2)[C@H]1c1ccc(Cl)cc1 | ATP luminescence | 48 h | ~3.9 µM
COc1cccc2c1C(=O)c1c(O)c3c(c(O)c1C2=O)C[C@@](O)(C(=O)CO)C[C@@H]3O[C@H]1C[C@H](N)[C@H](O)[C@H](C)O1 | MTT |  | 5.8 µg/mL
CC(=O)O[C@H]1C(=O)[C@@]2(C)[C@H]([C@H](OC(=O)c3ccccc3)[C@]3(O)C[C@H](OC(=O)[C@H](O)[C@@H](NC(=O)c4ccccc4)c4ccccc4)C(C)=C1C3(C)C)[C@]1(OC(C)=O)CO[C@@H]1C[C@@H]2O |  |  | 0.00751 µM
Cc1ccc(NNc2nc3ccc(Br)cc3c(=O)n2-c2ccccc2)cc1 | MTT | 48 h | > 200 µM
O=C(/C=C/c1ccc(F)cc1)c1nc2ccccc2n1Cc1cn([C@@H]2OC[C@@H](O)[C@H](O)[C@H]2O)nn1 | LDH | 48 h | 2.06 µM
CCOC(=O)c1c(C)nc2ccc(-c3ccc(F)c(F)c3)cc2c1O | MTT | 48 h | 12 µM
O=[N+]([O-])c1cc(I)c(O)c(C=NNc2ccc(Br)cc2)c1 | MTT | 24 h | 13.7 µM
NS(=O)(=O)c1ccc(-n2nc(C(=O)NN=Cc3ccccc3O)cc2-c2ccccc2)cc1 | fluorescence | 48 h | 18 µM
c1ccc(-c2noc(-c3nn(Cc4ccncc4)c4ccccc34)n2)cc1 |  | 48 h | 18.7 µM
COc1cc(C=NNC(=O)c2cc(-c3ccccc3)n(-c3ccc(S(N)(=O)=O)cc3)n2)cc(OC)c1OC | fluorescence | 48 h | 21.6 µM
CCCN1CC(Oc2ccc([C@@H]3c4[nH]c5ccccc5c4C[C@@H](C)N3CC(C)(C)F)cc2)C1 |  |  | 0.00794 µM
COC(=O)c1ccc2c(c1)NC(=O)/C2=C(\Nc1ccc(N(C)C(=O)CN2CCN(C)CC2)cc1)c1ccccc1 | MTT | 24 h | 0.98 µM
CN1CCc2c(c3ccccc3n2Cc2ccc(C(=O)NO)cc2)C1 | CCK-8 | 48 h | 27.4 µM
O=C1CS/C(=N\c2cc(C(F)(F)F)ccc2-c2nnc(N3C(=O)CS/C3=N\c3ccc(F)c(O)c3)s2)N1c1ccc(F)c(O)c1 | MTT |  | 25.8 µM
COc1ccc(N(Cc2csc(-c3ccc(Br)cc3)n2)C(=O)CCCCCC(=O)NO)cc1 | MTT | 72 h | 9.21 µM
O=C(NCc1ccc(OC(F)(F)F)cc1)c1cn(Cc2ccc(F)cc2)c2ccc(Oc3ccccc3)cc2c1=O | MTT | 48 h | 79.6 µM
O=C1CS/C(=N\c2ccccc2Cl)N1c1nnc(-c2ccc(C(F)(F)F)cc2/N=C2\SCC(=O)N2c2ccccc2Cl)s1 | MTT |  | 47.1 µM
CCOC(=O)C(=CNc1ccc(Oc2ccccc2)cc1)C(=O)OCC | MTT |  | ≥ 200 µM
O=C(CCc1ccc(Cl)cc1)N1C(=O)C(=Nc2ccc(Cl)cc2Br)c2ccccc21 | MTT | 48 h | 34.1 µM
c1ccc(Cc2nnc(-c3nn(Cc4ccccc4)c4ccccc34)o2)cc1 |  | 48 h | 114 µM
O=C1CSC(=Nc2cc(C(F)(F)F)ccc2-c2nnc(N3C(=O)CSC3=Nc3ccc([N+](=O)[O-])cc3)s2)N1c1ccc([N+](=O)[O-])cc1 | MTT |  | 79.5 µM
O=C1C(=Nc2ccccc2Br)c2ccccc2N1Cc1ccccc1 | MTT | 48 h | 2.16 µM
O=C1Nc2ccccc2/C1=N/N=C/c1cccc([N+](=O)[O-])c1 | MTT | 48 h | 22.8 µg/mL
CC(C)c1cccc(C(C)C)c1N=C1C(=O)Nc2ccccc21 | MTT | 48 h | 0.69 µM

SMILES | test | conditions | IC50
COc1cccc(NC(=S)N/N=C/c2cccc3cc4ccccc4nc23)c1 | MTT | 48 h | > 50 µM
O=[N+]([O-])c1cc(I)c(O)c(C=NNc2ccc(Cl)cc2)c1 | MTT | 24 h | 14 µM
O=C(C=Cc1cccs1)c1ccc(OCCOc2ccc(C(=O)C=Cc3cccs3)cc2)cc1 | MTT | 48 h | 7.87 µM
O=C1C(=Nc2ccc(Cl)cc2)c2ccccc2N1Cc1ccc(Br)cc1 | MTT | 48 h | 2.16 µM
COc1ccc(-n2cc(CNC(=O)[C@@]3(C)[C@H](O)CC[C@@]4(C)[C@H]3CC[C@]3(C)[C@@H]4C(=O)C=C4[C@@H]5[C@@H](C)[C@H](C)CC[C@]5(C)CC[C@]43C)nn2)cc1 | MTT | 24 h | 79 µM
O=C1C(Cl)=C(n2ccnc2)C(=O)c2ccccc21 | MTT | 24 h | 48.8 µg/mL
C/C(=N\CCNCCNCC/N=C(\C)c1c(O)c2ccccc2oc1=O)c1c(O)c2ccccc2oc1=O | MTT | 48 h | 7.52 µM
CC1CCC(C(C)C)C(OC2=C(Cl)C(=O)c3ccccc3C2=O)C1 (stereo not drawn) | MTT | 24 h | 21.9 µg/mL
CC(=O)O[C@@H]1[C@@H](OC(C)=O)[C@H](OC(C)=O)CO[C@H]1n1cc(Cn2c(C(C)=O)nc3ccccc32)nn1 | LDH | 48 h | 2.73 µM
O=C1C(=Nc2ccccc2I)c2ccccc2N1Cc1ccc([N+](=O)[O-])cc1 | MTT | 48 h | 11.6 µM
CCOC(=O)c1c(C)nc2ccc(-c3ccc(F)cc3)cc2c1O | MTT | 48 h | 11 µM
Cc1nnc(-c2nn(Cc3ccc(Cl)cc3Cl)c3ccccc23)o1 |  | 48 h | 19.8 µM
C/C(=N\NC(=O)/N=C(\C)c1c(O)c2ccccc2oc1=O)c1c(O)c2ccccc2oc1=O | MTT | 48 h | 12.6 µM
NNc1nc2c(Cl)cc(Cl)cc2c(=O)n1-c1ccc(F)cc1 | MTT | 48 h | > 200 µM
CC(C)CNC(=S)N/N=C/c1cccc2cc3ccccc3nc12 | MTT | 48 h | > 50 µM
O=C(C=Cc1ccc(OCCOc2ccc(C=CC(=O)c3cccs3)cc2)cc1)c1cccs1 | MTT | 48 h | 11.5 µM
O=[N+]([O-])c1ccc(NC(=S)N/N=C/c2cccc3cc4ccccc4nc23)cc1 | MTT | 48 h | > 50 µM
Fc1ccccc1Nc1nc(-c2ccncc2)nc2c1CNCC2 | MTT |  | > 100 µM
Cc1ccc(CN2C(=O)C(=Nc3cccc(C)c3)c3ccccc32)cc1 | MTT | 48 h | 2.8 µM
C/C(=N\C(=N)/N=C(\C)c1c(O)c2ccccc2oc1=O)c1c(O)c2ccccc2oc1=O | MTT | 48 h | 19.6 µM
O=C1C(=Nc2cccc(Cl)c2)c2ccccc2N1Cc1ccc([N+](=O)[O-])cc1 | MTT | 48 h | 6.95 µM
C[C@H]1[C@H](C)CC[C@]2(C)CC[C@]3(C)C(=CC(=O)[C@@H]4[C@@]5(C)CC[C@@H](O)[C@](C)(C(=O)NCc6cn(-c7ccc(Br)cc7)nn6)[C@@H]5CC[C@]43C)[C@H]12 | MTT | 24 h | 75.1 µM
Fc1ccc2c(-c3nnc(Cc4ccccc4)s3)nn(Cc3ccc(Cl)cc3Cl)c2c1 |  | 48 h | 89.3 µM
Nc1ccn([C@@H]2O[C@H](CO)[C@@H](O)C2(F)F)c(=O)n1 | MTT | 24 h | 2.75 µg/mL
C(=N\Nc1cc(N/N=C/c2ccc3ccccc3n2)ncn1)/c1ccc2ccccc2n1 | MTT | 48 h | 34.3 µM
NNc1nc2c(Cl)cc(Cl)cc2c(=O)n1-c1ccc(Cl)cc1 | MTT | 48 h | > 200 µM
CC(=O)c1nc2ccccc2n1Cc1cn([C@@H]2O[C@H](CO)[C@H](O)[C@H](O)[C@H]2O)nn1 | LDH | 48 h | 2.89 µM
